# In ChEMBL document CHEMBL5724801, “EUbOPEN Chemogenomics Library - Multiplex” (2024):
# Where “and” joins values, the source holds several entries; their conditions need not be identical. Equal entries are not always repeated.
# What was measured:
# [1] = test system: Fibroblast; assay: Multiplex assay against human fibroblast; type: toxicity, cell-based
# Method in brief: (§1)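 Phenotypes for tubulin, mitochondrial mass and membrane permeability are expressed as per cents of healthy-nucleus cells. Cells were stained live at seeding with Hoechst33342, BioTracker Green Microtubule Cytoskeleton Dye, MitoTracker Red and Annexin V Alexa Fluor 680, then imaged after compound addition on a CQ1 microscope at 37°C and 5% CO2. Machine-learning gating in CellPathfinder separated Hoechst high-intensity objects from normal cells, divided normal cells by nuclear state (healthy, pyknosed, fragmented) and divided pyknosed cells into mitotic or apoptotic.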
# [2] = test system: HEK-293T; assay: Multiplex assay against HEK293T; type: toxicity, cell-based; details: human; method in brief: as §1
# [3] = 24 h, 10 µM, compound concentration 10 uM
# [4] = 48 h, 1 µM, compound concentration 1 uM
# [5] = 48 h, 10 µM, compound concentration 10 uM
# [6] = 12 h, 1 µM, compound concentration 1 uM
# [7] = 12 h, 10 µM, compound concentration 10 uM
# [8] = 24 h, 1 µM, compound concentration 1 uM
smiles,measurement,setting,value
CC(C)C[C@H](CO)Nc1nc(S[C@@H](C)c2ccccc2)nc2nc(N)sc12 [AZD-8797],Population Healthy Nuclei (%),[1]; [3],66% and 38%
same,Population Hoechst High Intensity Objects (%),[1]; [3],1% and 2%
same,Population Membrane Permeable-Phenotype (%),[1]; [3],0% and 8%
same,Population Mitochondria Different-Phenotype (%),[1]; [3],15% and 25%
same,Population Mitotic Cells (%),[1]; [3],42% and 66%
same,Population Normal (%),[1]; [3],98% and 97%
same,Population Pyknosed Nuclei (%),[1]; [3],12% and 19%
same,Population Tubulin-Different-Phenotype (%),[1]; [3],38% and 85%
same,Total Cell Count,[1]; [3],168 and 126
same,Population Apoptotic (%),[1]; [4],50% and 47%
same,Population Fragmented Nuclei (%),[1]; [4],25% and 30%
same,Population Healthy Nuclei (%),[1]; [4],60% and 48%
same,Population Hoechst High Intensity Objects (%),[1]; [4],1% and 4%
same,Population Membrane Permeable-Phenotype (%),[1]; [4],1% and 4%
same,Population Mitochondria Different-Phenotype (%),[1]; [4],1% and 4%
same,Population Mitotic Cells (%),[1]; [4],50% and 52%
same,Population Normal (%),[1]; [4],98% and 95%
same,Population Pyknosed Nuclei (%),[1]; [4],13% and 20%
same,Total Cell Count,[1]; [4],135 and 95
same,Population Apoptotic (%),[1]; [5],60% and 35%
same,Population Fragmented Nuclei (%),[1]; [5],25% and 45%
same,Population Healthy Nuclei (%),[1]; [5],65% and 40%
same,Population Hoechst High Intensity Objects (%),[1]; [5],2% and 1%
same,Population Membrane Permeable-Phenotype (%),[1]; [5],0% and 12%
same,Population Mitochondria Different-Phenotype (%),[1]; [5],13% and 18%
same,Population Mitotic Cells (%),[1]; [5],40% and 64%
same,Population Normal (%),[1]; [5],97% and 98%
same,Population Pyknosed Nuclei (%),[1]; [5],9% and 14%
same,Population Tubulin-Different-Phenotype (%),[1]; [5],35% and 89%
same,Total Cell Count,[1]; [5],168 and 121
same,Population Apoptotic (%),[2]; [6],39% and 46%
same,Population Fragmented Nuclei (%),[2]; [6],2% and 8%
same,Population Healthy Nuclei (%),[2]; [6],81% and 72%
same,Population Hoechst High Intensity Objects (%),[2]; [6],4% and 7%
same,Population Membrane Permeable-Phenotype (%),[2]; [6],0%
same,Population Mitochondria Different-Phenotype (%),[2]; [6],44% and 57%
same,Population Mitotic Cells (%),[2]; [6],60% and 53%
same,Population Normal (%),[2]; [6],95% and 92%
same,Population Pyknosed Nuclei (%),[2]; [6],15% and 18%
same,Population Tubulin-Different-Phenotype (%),[2]; [6],27% and 22%
same,Total Cell Count,[2]; [6],326 and 356
same,Population Apoptotic (%),[2]; [7],65% and 67%
same,Population Fragmented Nuclei (%),[2]; [7],9% and 6%
same,Population Healthy Nuclei (%),[2]; [7],71% and 75%
same,Population Hoechst High Intensity Objects (%),[2]; [7],10%
same,Population Membrane Permeable-Phenotype (%),[2]; [7],0%
same,Population Mitochondria Different-Phenotype (%),[2]; [7],70% and 75%
same,Population Mitotic Cells (%),[2]; [7],34% and 32%
same,Population Normal (%),[2]; [7],89%
same,Population Pyknosed Nuclei (%),[2]; [7],18%
same,Population Tubulin-Different-Phenotype (%),[2]; [7],56% and 39%
same,Total Cell Count,[2]; [7],279 and 345
same,Population Apoptotic (%),[2]; [8],37% and 45%
same,Population Fragmented Nuclei (%),[2]; [8],7%
same,Population Healthy Nuclei (%),[2]; [8],76% and 81%
same,Population Hoechst High Intensity Objects (%),[2]; [8],3% and 5%
same,Population Membrane Permeable-Phenotype (%),[2]; [8],0%
same,Population Mitochondria Different-Phenotype (%),[2]; [8],25% and 42%
same,Population Mitotic Cells (%),[2]; [8],62% and 54%
same,Population Normal (%),[2]; [8],97% and 94%
same,Population Pyknosed Nuclei (%),[2]; [8],15% and 11%
same,Population Tubulin-Different-Phenotype (%),[2]; [8],16% and 14%
same,Total Cell Count,[2]; [8],400 and 421
same,Population Apoptotic (%),[2]; [3],54% and 51%
same,Population Fragmented Nuclei (%),[2]; [3],8% and 9%
same,Population Healthy Nuclei (%),[2]; [3],73% and 77%
same,Population Hoechst High Intensity Objects (%),[2]; [3],9% and 8%
same,Population Membrane Permeable-Phenotype (%),[2]; [3],0%
same,Population Mitochondria Different-Phenotype (%),[2]; [3],64% and 71%
same,Population Mitotic Cells (%),[2]; [3],45% and 48%
same,Population Normal (%),[2]; [3],90% and 91%
same,Population Pyknosed Nuclei (%),[2]; [3],17% and 12%
same,Population Tubulin-Different-Phenotype (%),[2]; [3],39% and 36%
same,Total Cell Count,[2]; [3],346 and 393
same,Population Apoptotic (%),[2]; [4],43% and 24%
same,Population Fragmented Nuclei (%),[2]; [4],15% and 12%
same,Population Healthy Nuclei (%),[2]; [4],78% and 79%
same,Population Hoechst High Intensity Objects (%),[2]; [4],1% and 3%
same,Population Membrane Permeable-Phenotype (%),[2]; [4],0% and 1%
same,Population Mitochondria Different-Phenotype (%),[2]; [4],16% and 24%
same,Population Mitotic Cells (%),[2]; [4],56% and 75%
same,Population Normal (%),[2]; [4],98% and 96%
same,Population Pyknosed Nuclei (%),[2]; [4],6% and 8%
same,Population Tubulin-Different-Phenotype (%),[2]; [4],10% and 13%
same,Total Cell Count,[2]; [4],663 and 681
same,Population Apoptotic (%),[2]; [5],60% and 52%
same,Population Fragmented Nuclei (%),[2]; [5],16% and 15%
same,Population Healthy Nuclei (%),[2]; [5],72% and 75%
same,Population Hoechst High Intensity Objects (%),[2]; [5],7% and 6%
same,Population Membrane Permeable-Phenotype (%),[2]; [5],0%
same,Population Mitochondria Different-Phenotype (%),[2]; [5],57% and 52%
same,Population Mitotic Cells (%),[2]; [5],39% and 47%
same,Population Normal (%),[2]; [5],92% and 93%
same,Population Pyknosed Nuclei (%),[2]; [5],11% and 8%
same,Population Tubulin-Different-Phenotype (%),[2]; [5],28% and 21%
same,Total Cell Count,[2]; [5],416 and 530
